The source made the active and inactive calls. No cut-off for these calls is given here.
How the values were obtained:
Mus musculus [1] = organism: Mus musculus; assay: Binding affinity to amyloid beta (1 to 42) aggregate in APP/PS1 transgenic C57BL/6 mouse brain after 1 hr by autoradiography; assay type: tissue-based; conditions: C57BL6, tested as the 18F-labelled form
Method in brief: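 Paraffin brain sections from 12-month-old male C57BL6-APP/PS1 mice, with wild-type male C57BL6 controls, were deparaffinized through xylene and graded ethanol, then held 30 min in PBS (0.2 M, pH 7.4). Sections were incubated 1 h at room temperature with radiotracer (5 μCi/100 μL), washed 3 min in 40% ethanol, rinsed in water, dried and exposed to an imaging plate overnight.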

[2] = target: Amyloid-beta precursor protein (Homo sapiens) (UniProt P05067); assay: Binding affinity to amyloid beta (1 to 42) aggregate in Alzheimer disease patient brain by immunohistochemical staining using amyloid beta antibody; conditions: tested as the 18F-labelled form
Method in brief: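 Plaque presence and location in the AD patient temporal-lobe sections were confirmed by immunohistochemistry with monoclonal anti-Aβ1-42 antibody BC05.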

[3] = Displacement of [125I]IMPY from amyloid beta (1 to 42) aggregate after 2 hrs by gamma counting
Method in brief: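 Competition binding in 1 mL PBS (0.2 M, pH 7.4). Aggregated Aβ1-42 fibrils (60 nM final) with [125I]IMPY and inhibitor at 10^-5 to 10^-10 M, added in ethanol. Nonspecific binding was defined with 1 μM IMPY. Incubated 2 h at 37 °C with shaking, then vacuum-filtered through glass fibre filters and the bound fraction gamma-counted. IC50 was converted to Ki by Cheng-Prusoff; triplicate, mean ± SD.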

Mus musculus [4] = organism: Mus musculus; assay: Binding affinity to amyloid beta (1 to 42) aggregate in APP/PS1 transgenic C57BL/6 mouse brain by Thioflavin S fluorescent staining assay; assay type: tissue-based; conditions: C57BL6, tested as the 18F-labelled form
Method in brief: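 The same Tg mouse sections used for autoradiography were stained with thioflavin S to locate plaques. Fluorescence was viewed by microscope: excitation 400–440 nm, dichroic 455 nm, long-pass 470 nm.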

Chain of Amyloid-beta precursor protein (Homo sapiens) (P05067 whole entry): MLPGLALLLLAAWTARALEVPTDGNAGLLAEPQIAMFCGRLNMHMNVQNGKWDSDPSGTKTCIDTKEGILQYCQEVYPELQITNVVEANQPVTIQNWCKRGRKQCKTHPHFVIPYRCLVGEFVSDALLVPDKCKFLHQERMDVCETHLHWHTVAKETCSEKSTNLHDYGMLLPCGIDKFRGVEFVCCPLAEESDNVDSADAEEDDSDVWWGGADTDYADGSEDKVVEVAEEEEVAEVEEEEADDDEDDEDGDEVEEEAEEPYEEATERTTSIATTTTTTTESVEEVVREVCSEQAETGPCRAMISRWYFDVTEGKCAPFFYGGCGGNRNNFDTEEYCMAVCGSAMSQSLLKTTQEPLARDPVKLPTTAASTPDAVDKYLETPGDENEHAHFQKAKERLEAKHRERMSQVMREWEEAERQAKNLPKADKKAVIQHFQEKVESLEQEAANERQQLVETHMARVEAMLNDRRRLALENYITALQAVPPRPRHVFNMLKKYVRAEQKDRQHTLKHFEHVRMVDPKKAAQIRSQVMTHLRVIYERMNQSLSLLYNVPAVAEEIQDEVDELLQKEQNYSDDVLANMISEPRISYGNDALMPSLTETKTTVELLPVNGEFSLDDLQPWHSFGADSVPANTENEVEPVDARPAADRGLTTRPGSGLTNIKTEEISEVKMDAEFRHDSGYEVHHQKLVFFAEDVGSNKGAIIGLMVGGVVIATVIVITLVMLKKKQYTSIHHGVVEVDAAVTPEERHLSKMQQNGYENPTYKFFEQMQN

Activity (Mus musculus [1])	Activity [2]	Ki [3]	Activity (Mus musculus [4])	Structure (SMILES)
Active	Active	6.9 nM	Active	CN(C)c1ccc(/C=C/C(=O)/C=C/c2ccc(OCCOCCOCCF)cc2)cc1
Active	Active	8.6 nM	Active	CNc1ccc(/C=C/C(=O)/C=C/c2ccc(OCCOCCOCCF)cc2)cc1

From ChEMBL document CHEMBL1765020, “Synthesis and structure-affinity relationships of novel dibenzylideneacetone derivatives as probes for β-amyloid plaques” (J Med Chem, 2011)
